FGF22 binding = binders of recombinant human FGF22 by thermal shift; Q9HCT0; SYPRO orange fluorescence; percent of sucrose octasulfate shift, DMSO zero; activity (Tm shift, normalised), % at 9.99 µM; actives 1.5% (n = 340,000); AID 651658;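 active = mean Tm shift, scaled 0 neutral to 100 positive control, at about 1.3% or above, every replicate too, limit read from the data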
dFosB act-1 = activators of mouse delta FosB homodimer | P13346 | purified delta FosB, TAMRA-CDK5 oligo fluorescence polarization; percent of positive-control signal above neutral wells | activation, % at 25 µM | actives 0.99% (n = 340,000) | AID 493131;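 active = mean activation above about 17%, with every replicate also reaching it, limit read from the data, passing the limit was not always enough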
Target sequence (P13346 whole entry, looked up): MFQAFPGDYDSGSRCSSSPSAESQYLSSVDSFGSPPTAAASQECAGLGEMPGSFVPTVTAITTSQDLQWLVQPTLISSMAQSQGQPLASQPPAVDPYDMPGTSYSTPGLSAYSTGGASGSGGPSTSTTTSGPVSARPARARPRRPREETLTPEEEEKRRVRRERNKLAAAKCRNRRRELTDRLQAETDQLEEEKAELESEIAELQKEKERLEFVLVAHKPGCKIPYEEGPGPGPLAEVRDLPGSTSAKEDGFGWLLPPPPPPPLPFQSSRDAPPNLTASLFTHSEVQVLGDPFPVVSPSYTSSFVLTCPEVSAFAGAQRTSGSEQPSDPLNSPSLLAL
S100A4 MyoIIA = S100A4-myosin IIA interaction inhibition. P26447. S100A4/TAMRA-MyoIIA peptide fluorescence polarization. inhibition, % at 10.7 µM. actives 0.14% (n = 360,000);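 active = mean inhibition of at least 70% across replicates, with every replicate also reaching that level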
Target sequence (P26447 whole entry, looked up): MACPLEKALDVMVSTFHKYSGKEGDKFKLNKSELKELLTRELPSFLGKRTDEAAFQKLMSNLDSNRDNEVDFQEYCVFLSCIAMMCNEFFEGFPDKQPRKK
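Material: human S100A4 monomer with TAMRA-labelled myosin IIA peptide; buffer or medium: HEPES pH 7.2 with CaCl2, KCl, NaCl, DTT, Triton; compound dosing: one concentration per compound; schedule: 5 min incubation before reading; benchmarks: neutral control DMSO, positive control TFP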
F508del corr = CFTR F508del correction in bronchial cells; AID 720511; activity (quench increase), % at 7.58 µM; actives 0.36% (n = 350,000); CFBE cells, YFP halide quenching; stimulated with forskolin plus potentiator P3; % fluorescence drop versus neutral controls;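 active = mean added fluorescence quench of at least 8% versus neutral control, with both replicates also reaching 8%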;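 note: cells transiently co-express mutant CFTR-F508del with the halide-sensitive YFP; corrector assay measuring rescue of mutant channel to the surface after 24 h compound exposure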
dFosB act-2 = delta FosB (mouse) homodimer activation; shares compounds with dFosB act-1; purified delta FosB, TAMRA-CDK5 oligo fluorescence polarization; normalised: neutral wells 0, positive control 100; activation, % at 24.9 µM; 2,400 tested, under 10 active;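 active = highest replicate activation at or above 34% and every replicate reaching that threshold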;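 note: higher polarization means more probe DNA bound by delta FosB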
* marks the source's active call; other numbers are inactive results; ? = inconclusive; · = no result shown. An excerpt weighted towards active compounds, which were near 2.2% of everything screened.

SMILES	FGF22 binding	dFosB act-1	S100A4 MyoIIA	F508del corr	dFosB act-2
O=S(=O)(c1ccc(NC(=S)Nc2ccc3c(c2)OCO3)cc1)N1CCOCC1	·	-0.7	·	·	·
COC(=O)C[C@H]1C[C@@H]2c3cc(NC(=O)Nc4ccc(F)cc4)ccc3O[C@@H]2[C@H](CO)O1	0.1	·	·	0.0	·
O=C(Cn1cnc2c(nnn2Cc2ccc(F)cc2)c1=O)Nc1cccc(F)c1	0.0	10.7	-4.4	-1.8	·
O=C(Cc1ccncc1)NCC[C@H]1CC[C@H](NC(=O)C2CCC2)[C@@H](CO)O1	0.1	·	-1.9	-2.3	·
O=C(Nc1nnc(-c2ccccc2SCc2ccccc2)s1)Nc1ccccc1F	·	91.3*	·	·	-7.6
O=C(NC1CCC1)[C@@H]1[C@@H](CO)[C@@H]2Cn3c(cccc3=O)[C@H]1N2CC1CCCCC1	-0.1	·	-21.2	·	·
COc1cccc(CN2[C@@H](CO)[C@H](c3ccccc3)C23CN(C(=O)C2CCOCC2)C3)c1	-0.5	·	19.8	-0.8	·
CCOC(=O)c1nn(-c2ccccc2)c(=O)cc1OCC(=O)Nc1cc(C)ccc1OC	-0.4	22.5*	0.8	-1.3	5.5
C[C@H](NC(=O)[C@@H]1[C@@H](CO)[C@@H]2Cn3c(cccc3=O)[C@@H]2N1C(=O)C1CC1)c1ccccc1	·	·	-15.4	-0.3	·
CC(=O)N1CC2(C1)[C@H](c1ccccc1)[C@@H](CO)N2C(=O)c1ccncc1	0.1	·	-8.7	-4.6	·
CCc1ccc(-n2nnnc2SCC(=O)Nc2ccc(NC(C)=O)cc2)cc1	0.4	17.8*	-4.3	-1.5	8.5
COc1cc(COCC(O)CN2CCN(CCN3C(=O)c4cccc5cccc(c45)C3=O)CC2)cc(OC)c1OC (configuration not stated)	-0.2	37.1*	4.4	·	0.8
COC(=O)COc1cc(OCC(=O)OC)c2c(C)c(Cl)c(=O)oc2c1	·	-15.8	·	·	·
O=C(Cn1cnc2c(nnn2Cc2ccc(F)cc2)c1=O)Nc1ccc2c(c1)OCCO2	0.0	27.2*	0.2	1.9	-0.2
O=C(Nc1cccc(F)c1)N1CCCCN2[C@H](C1)[C@H](c1ccc(C#Cc3ccccc3)cc1)[C@@H]2CO	·	·	·	4.7	·
COc1ccc(OC)c(NC(=O)C(C)OC(=O)c2cc3ccccc3[nH]2)c1 (configuration not stated)	0.1	18.6*	0.8	-4.4	2.6
CC(C)NC(=O)N(C)C[C@@H]1OCCCC[C@@H](C)Oc2ccc(NC(=O)Cc3ccccc3)cc2C(=O)N([C@@H](C)CO)C[C@@H]1C	0.2	·	-7.1	-1.4	·
Cc1nn(C)cc1/C=N/NC(=S)Nc1ccc(Cl)cc1Cl	·	33.6*	·	·	5.2
C[C@@H]1CN([C@@H](C)CO)S(=O)(=O)c2ccc(C3=CCCC3)cc2O[C@H]1CN(C)Cc1cccnc1	-0.1	·	-34.9	-0.4	·
O=C(NNC1=Nc2ccccc2SC1)c1ccc(Cl)cc1	-0.2	24.0*	1.0	0.0	-9.5
CCOC(=O)c1ccc(NC(=O)C(=O)NCc2ccc(/C=C(/C#N)C(=O)NCCOC)o2)cc1	-0.3	23.5*	17.9	-1.7	-2.4
CNC[C@H]1OCCCC[C@H](C)Oc2ccc(NC(=O)Nc3ccc4c(c3)OCO4)cc2C(=O)N([C@H](C)CO)C[C@H]1C	-0.4	·	-3.0	-2.2	·
COc1ccc(S(=O)(=O)Nc2cccc(-c3ccc4nncn4n3)c2)cc1	0.2	21.2*	-3.8	3.1	3.3
O=C(N/N=C/c1ccc(F)cc1)c1ccccc1	0.2	-5.5	-1.9	-1.9	·
CC(C)CC#Cc1cnc2c(c1)C(=O)N([C@@H](C)CO)C[C@@H](C)[C@@H](CN(C)C(=O)CC1CC1)O2	·	·	-13.9	-0.8	·
COc1cc(-c2cc(C(=O)Nc3cccc(S(=O)(=O)N(C)C)c3)c3ccccc3n2)cc(OC)c1OC	-0.2	40.8*	-3.6	-0.4	5.0
CCN(CC)CCN(C(=O)CCS(=O)(=O)c1ccccc1)c1nc2c(C)cc(C)cc2s1	0.4	56.4*	0.5	-2.1	-2.1
COc1ccc2nc(NC(=O)C3CCN(S(=O)(=O)c4cccs4)CC3)sc2c1	·	25.3*	·	·	?
CCOC(=O)c1cccc(NC(=O)CCS(=O)(=O)c2ccc(Br)s2)c1	·	111.3*	·	·	2.6
Cc1cc(C)cc(NC(=O)CSc2nc(N)c(NC(=O)c3cccs3)c(=O)[nH]2)c1	0.0	31.1*	0.1	3.7	6.4
